Calls of active or inactive are those of the source. No cut-off for these calls is given here.

Type in all cases: functional, cell-based
Assay [1] concerns the target T1, Glucose-dependent insulinotropic receptor (Homo sapiens) (UniProt Q8TDV5).
T1 sequence (whole entry): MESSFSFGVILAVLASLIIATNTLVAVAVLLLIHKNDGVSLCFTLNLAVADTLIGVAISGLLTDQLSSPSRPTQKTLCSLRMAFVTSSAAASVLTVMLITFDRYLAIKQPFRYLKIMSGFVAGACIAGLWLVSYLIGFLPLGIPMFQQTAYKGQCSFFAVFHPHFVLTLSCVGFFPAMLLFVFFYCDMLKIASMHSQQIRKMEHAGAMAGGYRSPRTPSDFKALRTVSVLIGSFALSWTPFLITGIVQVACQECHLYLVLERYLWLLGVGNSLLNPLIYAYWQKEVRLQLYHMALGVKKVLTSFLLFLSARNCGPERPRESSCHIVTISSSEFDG
The assay can be described thus: Agonist activity at human GPR119 expressed in HEK293 cells assessed as cAMP accumulation after 60 mins relative to OEA. In outline: (§1)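 HEK293 cells (4x10³/well) seeded, after 24h transiently transfected with human GPR119 expression plasmid via Lipofectamine/Plus; 24h later exposed to compounds in KRBH with 0.1% BSA and 500 μM IBMX, 60 min, 37 C. Lysed 10 min at room temperature (50 mM phosphate, 1 M KF, 1.25% Triton X-100, pH 7.0); cAMP read by HTRF. EC50 taken as concentration giving 50% of OEA cAMP stimulation; %max relative to OEA maximal effect.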

Assay [2] deals with T2, Glucose-dependent insulinotropic receptor (Homo sapiens, UniProt Q8TDV5).
T2 sequence (Q8TDV5 whole entry): T1 sequence (whole entry)
The assay can be described thus: Agonist activity at human GPR119 expressed in HEK293 cells assessed as cAMP accumulation after 60 mins. In outline: as §1
(Cyclic AMP is a second messenger, typically raised through Gs and lowered through Gi signalling.)

Assay [3] addresses T1, Glucose-dependent insulinotropic receptor (Homo sapiens). The assay can be described thus: Agonist activity at human GPR119 expressed in HEK293 cells assessed as cAMP accumulation at 10 uM after 60 mins.
Assay [4] has the same target. The assay can be described thus: Agonist activity at human GPR119 expressed in HEK293 cells assessed as cAMP accumulation at 10 uM after 60 mins relative to OEA. In outline: as §1

As usually defined, the Emax is the maximal effect, on the per cent scale that the assay sets. As usually defined, the EC50 is the concentration needed to bring the measured effect to its halfway point. Regarding `COc1cc2nc(Nc3ccc(S(C)(=O)=O)cc3)nc(NCC3CC4CCC(C3)N4C(=O)OC(C)(C)C)c2cc1OC` (centres undefined), the Emax in assay [1] came out at 15.1%. The EC50 in assay [2] was greater than 10 µM.
In the same order, the values of `COc1cc2nc(NC3CC4CCC(C3)N4C(=O)OC(C)(C)C)nc(Nc3ccc(S(C)(=O)=O)cc3F)c2cc1OC` (centres undefined) are 46.2% and 1 µM.
In the same order, the values of `COc1cc2nc(N3CCC4CCC(C3)N4Cc3ccccc3)nc(Nc3ccc(S(C)(=O)=O)cc3)c2cc1OC` (racemic) are 23.4% and greater than 10 µM.
In the same order, the values of `COc1cc2nc(NCC3CC4CCC(C3)N4C(=O)OC(C)(C)C)nc(Nc3ccc(S(C)(=O)=O)cc3F)c2cc1OC` (centres undefined) are 53.7% and 1 µM.
Take `COc1cc2nc(NCC3CC4CCC(C3)N4C(=O)OC(C)(C)C)nc(Nc3ccc(S(C)(=O)=O)cc3)c2cc1OC` (centres undefined): in assay [1], the maximal effect (Emax) was found to be 19.9%. Moreover, the EC50 in assay [2] was greater than 10 µM.
For `COc1cc2nc(Nc3ccc(S(C)(=O)=O)cc3)nc(N3CCC4CCC(C3)N4Cc3ccccc3)c2cc1OC` (racemic), in assay [1], the Emax turned out to be 32.8%. For the same compound, the EC50 in assay [2] is greater than 10 µM.
In the same order, the values of `COc1cc2nc(Nc3ccc(S(C)(=O)=O)cc3)nc(N3CCC4CCC(C3)N4C(=O)OC(C)(C)C)c2cc1OC` (racemic) are 37.5% and greater than 10 µM.
On to `COc1cc2nc(OCC3CCN(C(=O)OC(C)(C)C)CC3)nc(Nc3ccc(S(C)(=O)=O)cc3)c2cc1OC`, for which the outcome in assay [3] was inactive. For the same compound, the Emax entry in assay [4] was “inactive”.
`COc1cc2nc(N3CCC4CCC(C3)N4Cc3ccccc3)nc(Nc3ccc(S(C)(=O)=O)cc3F)c2cc1OC` (racemic): in assay [1], the Emax was found to be 44.3%. Moreover, the 50% effective concentration (EC50) in assay [2] was greater than 10 µM.
In the same order, the values of `COc1cc2nc(OC3CCN(C(=O)OC(C)(C)C)CC3)nc(Nc3ccc(S(C)(=O)=O)cc3F)c2cc1OC` are 19.6% and greater than 10 µM.
As to `CCCCCCCC/C=C\CCCCCCCC(=O)NCCO` [OLEOYLETHANOLAMIDE], the concentration giving a half-maximal response (EC50) in assay [2] was 2.2 µM.
With `COc1cc2nc(Nc3ccc(S(C)(=O)=O)cc3)nc(OCC3CCN(C(=O)OC(C)(C)C)CC3)c2cc1OC`, the Emax in assay [1] came to 17.4%. In addition, the EC50 in assay [2] was greater than 10 µM.
In the same order, the values of `COc1cc2nc(OC3CCN(C(=O)OC(C)(C)C)CC3)nc(Nc3ccc(S(C)(=O)=O)cc3)c2cc1OC` are 17.9% and greater than 10 µM.
In the same order, the values of `COc1cc2nc(OCC3CCN(C(=O)OC(C)(C)C)CC3)nc(Nc3ccc(S(C)(=O)=O)cc3F)c2cc1OC` are 33.2% and greater than 10 µM.
In the same order, the values of `COc1cc2nc(N3CCC4CCC(C3)N4C(=O)OC(C)(C)C)nc(Nc3ccc(S(C)(=O)=O)cc3)c2cc1OC` (racemic) are 32.7% and greater than 10 µM.
As for `COc1cc2nc(Nc3ccc(S(C)(=O)=O)cc3)nc(OC3CCN(C(=O)OC(C)(C)C)CC3)c2cc1OC`, in assay [1], the Emax was found to be 20.6%. The EC50 in assay [2] is greater than 10 µM.
For the compound `COc1cc2nc(Nc3ccc(S(C)(=O)=O)cc3)nc(NC3CC4CCC(C3)N4C(=O)OC(C)(C)C)c2cc1OC` (centres undefined), the Emax in assay [1] was 17%. In assay [2], the EC50 is greater than 10 µM.
In the same order, the values of `COc1cc2nc(N3CCC4CCC(C3)N4C(=O)OC(C)(C)C)nc(Nc3ccc(S(C)(=O)=O)cc3F)c2cc1OC` (racemic) are 56.9% and 1 µM.
In the same order, the values of `COc1cc2nc(Nc3ccc(S(C)(=O)=O)cc3F)nc(OCC3CCN(C(=O)OC(C)(C)C)CC3)c2cc1OC` are 21.3% and greater than 10 µM.
In the same order, the values of `COc1cc2nc(Nc3ccc(S(C)(=O)=O)cc3F)nc(OC3CCN(C(=O)OC(C)(C)C)CC3)c2cc1OC` are 19.7% and greater than 10 µM.

Values taken from ChEMBL document CHEMBL2331248, “Synthesis and biological evaluation of novel 2,4-disubstituted quinazoline analogues as GPR119 agonists” (Bioorg Med Chem, 2013).
